Measured values from ChEMBL document CHEMBL1275449, “Potent in vitro antifungal activities of naturally occurring acetylenic acids” (Antimicrob Agents Chemother, 2008).
Calls of active or inactive are those of the source.

Experiments:
Format in all cases: functional, organism-based
Candida albicans [1] = assay: Antifungal activity against Candida albicans ATCC 90028 at 198.1 uM after 48 hrs by CLSI method
Outline: (§1)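 Candida inocula came from 24–72-h SD agar colonies suspended in saline. They were diluted by OD630 standard curve into RPMI 1640 (0.2% dextrose, 0.03% glutamine, 0.165 M MOPS, pH 7.0) to 1.5 × 10³ CFU/ml. Compounds were run as 11 twofold dilutions in 20% DMSO-saline, in duplicate, at 35°C for 48 h, with OD530 read before and after. Percent growth at the top concentration, IC50, MIC, and MFC (SD agar plating) were derived.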

Candida albicans [2] = assay: Antifungal activity against Candida albicans ATCC 200955 at 198.1 uM after 48 hrs by CLSI method; outline: as §1
Aspergillus fumigatus [3] = assay: Antifungal activity against Aspergillus fumigatus ATCC 90906 at 198.1 uM after 48 hrs by CLSI method
Candida albicans [4] = assay: Antifungal activity against Candida albicans ATCC 32354 at 168.9 uM after 48 hrs by CLSI method; outline: as §1
Candida albicans [5] = assay: Antifungal activity against Candida albicans ATCC 90028 at 168.9 uM after 48 hrs by CLSI method; outline: as §1
Candida albicans [6] = assay: Antifungal activity against Fluconazole resistant Candida albicans isolate 17 at 168.9 uM after 48 hrs by CLSI method
Outline: (§2)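 Candida in CLSI broth microdilution. Saline colony suspension set to 1.5 × 10³ CFU/ml (final) in MOPS-buffered RPMI 1640, pH 7.0. Test agent given as twofold serial dilutions in 20% DMSO-saline, duplicate wells. 35°C for 48 h. Growth read as OD530 before and after incubation. Percent inhibition scored at the highest test concentration.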

Cryptococcus neoformans [7] = assay: Antifungal activity against Cryptococcus neoformans ATCC 90113 at 168.9 uM after 72 hrs by CLSI method
Outline: (§3)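 SD broth replaced RPMI because growth in RPMI was poor; other CLSI conditions were kept. Inoculum was 1.5 × 10³ CFU/ml from colonies on SD agar, checked by plating. Twofold serial dilutions (11 concentrations) in 20% DMSO-saline were tested in duplicate. OD530 was read before and after incubation at 35°C for 72 h. Percent growth gave IC50; the MIC is the lowest concentration with no detectable growth.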

Aspergillus fumigatus [8] = assay: Antifungal activity against Aspergillus fumigatus ATCC 204305 at 168.9 uM after 48 hrs by CLSI method
Aspergillus fumigatus [9] = assay: Antifungal activity against Aspergillus fumigatus ATCC 90906 at 168.9 uM after 48 hrs by CLSI method
Pichia kudriavzevii [10] = assay: Antifungal activity against Candida krusei ATCC 6258 at 187.7 uM after 48 hrs by CLSI method
Outline: (§4)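 Yeast suspensions made from 3-5 colonies off 24-72 h SD agar plates in saline. They were diluted by OD630 standard curve in RPMI 1640 (0.2% dextrose, 0.03% glutamine, 0.165 M MOPS, pH 7.0) to 1.5 × 10³ CFU/ml. Twofold dilutions (11 concentrations, 20% DMSO-saline) run in duplicate. OD530 read before and after 35°C, 48 h. Line values are top test concentrations; no-growth endpoints give MIC/MFC.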

Cryptococcus neoformans [11] = assay: Antifungal activity against Cryptococcus neoformans ATCC 90113 at 187.7 uM after 72 hrs by CLSI method; outline: as §3
Cryptococcus neoformans [12] = assay: Antifungal activity against Cryptococcus neoformans ATCC 66031 at 187.7 uM after 72 hrs by CLSI method; outline: as §3
Aspergillus niger = assay: Antifungal activity against Aspergillus niger ATCC 16404 at 187.7 uM after 48 hrs by CLSI method
Pichia kudriavzevii [13] = assay: Antifungal activity against Candida krusei ATCC 6258 at 169.8 uM after 48 hrs by CLSI method; outline: as §1
Candida tropicalis = assay: Antifungal activity against Candida tropicalis ATCC 750 at 169.8 uM after 48 hrs by CLSI method; outline: as §4
Cryptococcus neoformans [14] = assay: Antifungal activity against Cryptococcus neoformans ATCC 90113 at 169.8 uM after 72 hrs by CLSI method; outline: as §3
Aspergillus fumigatus [15] = assay: Antifungal activity against Aspergillus fumigatus ATCC 204305 at 169.8 uM after 48 hrs by CLSI method
Aspergillus fumigatus [16] = assay: Antifungal activity against Aspergillus fumigatus ATCC 90906 at 169.8 uM after 48 hrs by CLSI method
Candida parapsilosis = assay: Antifungal activity against Candida parapsilosis ATCC 22019 at 9.4 uM after 48 hrs by CLSI method; outline: as §2
Candida albicans [17] = assay: Antifungal activity against Candida albicans ATCC 14053 at 9.4 uM after 48 hrs by CLSI method; outline: as §2
Candida albicans [18] = assay: Antifungal activity against Candida albicans ATCC 60193 at 9.4 uM after 48 hrs by CLSI method; outline: as §2
Candida albicans [19] = assay: Antifungal activity against Candida albicans ATCC 32354 at 9.4 uM after 48 hrs by CLSI method; outline: as §2

Measured: Activity

CCCCCCCCCC#CCCCCC(=O)O
inactive: Candida albicans [1] | Candida albicans [2] | Aspergillus fumigatus [3]

CCCCCC#CCC#CCC#CCC#CCCCC(=O)O
inactive: Candida albicans [4] | Candida albicans [5] | Candida albicans [6] | Cryptococcus neoformans [7] | Aspergillus fumigatus [8] | Aspergillus fumigatus [9]

CCCCCCCCCCC#CCCCCC(=O)O
inactive: Pichia kudriavzevii [10] | Cryptococcus neoformans [11] | Cryptococcus neoformans [12] | Aspergillus niger

CCCCCCCCCCCCC#CCCCCC(=O)O [6-NONADECYNOIC ACID]
inactive: Pichia kudriavzevii [13] | Candida tropicalis | Cryptococcus neoformans [14] | Aspergillus fumigatus [15] | Aspergillus fumigatus [16]

CC(=O)N1CCN(c2ccc(OCC3COC(Cn4ccnc4)(c4ccc(Cl)cc4Cl)O3)cc2)CC1 (configuration not stated) [KETOCONAZOLE]
inactive: Candida parapsilosis | Candida albicans [17] | Candida albicans [18] | Candida albicans [19]
